From ChEMBL document CHEMBL3593208 (Bioorg Med Chem, 2015)

Columns and labels:
[1] = molecular target: Histone deacetylase 1 (Homo sapiens, UniProt Q13547); experiment: Inhibition of recombinant full-length HDAC1 (unknown origin) using MAZ1600/MAZ1675 as substrate assessed as release of 7 amino-4-methylcoumarin measured every 5 mins by fluorescence assay
Outline: (§1)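 AMC release after deacetylase plus trypsin action read every 5 min. First derivative in the linear range used. Replicates normalised to DMSO controls (<0.5%). IC50 by logistic regression, unconstrained max/min.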

[2] = molecular target: Histone deacetylase 2 (Homo sapiens, UniProt Q92769); experiment: Inhibition of recombinant full-length HDAC2 (unknown origin) using MAZ1600/MAZ1675 as substrate assessed as release of 7 amino-4-methylcoumarin measured every 5 mins by fluorescence assay; outline: as §1
[3] = molecular target: Histone deacetylase 3 (Homo sapiens, UniProt O15379); experiment: Inhibition of recombinant full-length HDAC3 (unknown origin) using MAZ1600/MAZ1675 as substrate assessed as release of 7 amino-4-methylcoumarin measured every 5 mins by fluorescence assay
[4] = Cytotoxicity against human NMC-797 cells assessed as cell viability after 48 hrs by luminescence assay; format: functional, cell-based; details: NMC-797, 48 h
Outline: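 797 cells seeded at 2.0×10^4 cells/well in 384-well plates. Compound was pin-transferred in a dose-response series with 0.02% DMSO final and incubated 48 h. Viability was read as ATP-dependent luminescence. IC50 was estimated by logistic regression of replicate measurements against dose, with standard error of logIC50.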

[5] = Cytotoxicity against human NMC-10326 cells assessed as cell viability after 48 hrs by luminescence assay; format: functional, cell-based
Outline: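 Cells seeded in 384-well plates at 2.0×10^4 cells/well; compound pin-transferred in a dose series, final DMSO 0.02%. After 48 h exposure, viability read as ATP-dependent luminescence (ATPLite). IC50 estimated from replicate measurements by logistic regression.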

[6] = molecular target: T1, Protein deacetylase HDAC6 (Homo sapiens, UniProt Q9UBN7); experiment: Inhibition of recombinant full-length HDAC6 (unknown origin) using MAZ1600/MAZ1675 as substrate assessed as release of 7 amino-4-methylcoumarin measured every 5 mins by fluorescence assay
T1 sequence (Q9UBN7 whole entry): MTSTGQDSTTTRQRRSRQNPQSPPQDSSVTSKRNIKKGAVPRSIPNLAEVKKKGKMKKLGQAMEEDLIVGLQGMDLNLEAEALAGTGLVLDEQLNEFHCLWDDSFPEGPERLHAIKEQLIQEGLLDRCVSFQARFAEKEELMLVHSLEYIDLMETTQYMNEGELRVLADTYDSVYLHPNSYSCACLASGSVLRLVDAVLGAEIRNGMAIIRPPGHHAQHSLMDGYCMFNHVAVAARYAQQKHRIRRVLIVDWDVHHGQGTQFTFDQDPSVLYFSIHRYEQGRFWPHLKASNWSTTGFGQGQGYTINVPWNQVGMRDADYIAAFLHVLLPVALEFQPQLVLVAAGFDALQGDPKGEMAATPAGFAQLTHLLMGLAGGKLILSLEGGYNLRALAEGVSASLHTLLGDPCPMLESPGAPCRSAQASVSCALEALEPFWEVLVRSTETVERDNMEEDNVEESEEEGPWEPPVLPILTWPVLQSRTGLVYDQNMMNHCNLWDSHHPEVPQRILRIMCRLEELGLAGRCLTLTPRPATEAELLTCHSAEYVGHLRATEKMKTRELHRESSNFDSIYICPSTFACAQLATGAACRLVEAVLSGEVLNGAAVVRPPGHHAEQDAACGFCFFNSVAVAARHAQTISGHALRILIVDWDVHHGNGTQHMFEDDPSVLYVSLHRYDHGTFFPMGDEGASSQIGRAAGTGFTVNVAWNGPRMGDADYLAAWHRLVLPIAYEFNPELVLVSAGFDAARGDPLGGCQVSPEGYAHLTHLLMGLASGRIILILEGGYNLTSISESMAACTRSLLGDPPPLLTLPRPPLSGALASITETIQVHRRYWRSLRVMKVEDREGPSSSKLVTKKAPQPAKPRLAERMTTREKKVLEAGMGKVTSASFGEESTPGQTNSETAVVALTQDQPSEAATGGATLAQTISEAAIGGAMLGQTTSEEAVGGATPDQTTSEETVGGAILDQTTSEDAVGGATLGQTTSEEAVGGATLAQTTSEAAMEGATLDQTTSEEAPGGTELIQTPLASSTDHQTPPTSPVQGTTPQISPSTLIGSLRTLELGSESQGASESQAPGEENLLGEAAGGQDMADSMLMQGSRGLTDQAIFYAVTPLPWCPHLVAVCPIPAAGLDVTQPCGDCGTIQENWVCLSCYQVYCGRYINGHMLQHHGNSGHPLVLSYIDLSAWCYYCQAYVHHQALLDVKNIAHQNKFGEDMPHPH
Outline: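 AMC release after deacetylase/trypsin action read every 5 min. Linear-range first derivative normalised to DMSO controls (<0.5%). IC50 by unconstrained logistic regression.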

[7] = molecular target: T2, Histone deacetylase 8 (Homo sapiens, UniProt Q9BY41); experiment: Inhibition of recombinant full-length HDAC8 (unknown origin) using MAZ1600/MAZ1675 as substrate assessed as release of 7 amino-4-methylcoumarin measured every 5 mins by fluorescence assay; outline: as §1
T2 sequence (Q9BY41 whole entry): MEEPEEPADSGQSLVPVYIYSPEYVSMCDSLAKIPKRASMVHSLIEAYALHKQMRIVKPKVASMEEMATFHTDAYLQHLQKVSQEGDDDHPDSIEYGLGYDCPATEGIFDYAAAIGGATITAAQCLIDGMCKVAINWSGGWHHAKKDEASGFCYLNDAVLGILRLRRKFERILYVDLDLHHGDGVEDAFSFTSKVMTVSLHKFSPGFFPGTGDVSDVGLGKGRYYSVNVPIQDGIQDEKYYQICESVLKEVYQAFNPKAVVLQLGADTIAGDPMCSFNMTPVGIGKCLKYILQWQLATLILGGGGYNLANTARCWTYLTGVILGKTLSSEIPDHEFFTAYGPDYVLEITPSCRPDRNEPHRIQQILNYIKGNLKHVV

Histone deacetylase 3, sequence (O15379 whole entry): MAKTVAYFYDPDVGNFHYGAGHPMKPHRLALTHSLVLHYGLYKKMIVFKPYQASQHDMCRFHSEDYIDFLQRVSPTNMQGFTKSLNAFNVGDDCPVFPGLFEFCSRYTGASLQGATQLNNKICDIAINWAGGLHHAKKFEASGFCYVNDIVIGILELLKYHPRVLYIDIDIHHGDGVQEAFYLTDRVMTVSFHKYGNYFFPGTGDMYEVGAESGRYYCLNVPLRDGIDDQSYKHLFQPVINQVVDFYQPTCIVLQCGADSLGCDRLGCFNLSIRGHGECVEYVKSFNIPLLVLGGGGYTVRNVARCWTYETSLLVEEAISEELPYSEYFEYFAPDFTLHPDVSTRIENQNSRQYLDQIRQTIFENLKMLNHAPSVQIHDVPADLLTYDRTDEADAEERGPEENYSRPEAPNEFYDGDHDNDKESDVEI
Histone deacetylase 1, sequence (Q13547 whole entry): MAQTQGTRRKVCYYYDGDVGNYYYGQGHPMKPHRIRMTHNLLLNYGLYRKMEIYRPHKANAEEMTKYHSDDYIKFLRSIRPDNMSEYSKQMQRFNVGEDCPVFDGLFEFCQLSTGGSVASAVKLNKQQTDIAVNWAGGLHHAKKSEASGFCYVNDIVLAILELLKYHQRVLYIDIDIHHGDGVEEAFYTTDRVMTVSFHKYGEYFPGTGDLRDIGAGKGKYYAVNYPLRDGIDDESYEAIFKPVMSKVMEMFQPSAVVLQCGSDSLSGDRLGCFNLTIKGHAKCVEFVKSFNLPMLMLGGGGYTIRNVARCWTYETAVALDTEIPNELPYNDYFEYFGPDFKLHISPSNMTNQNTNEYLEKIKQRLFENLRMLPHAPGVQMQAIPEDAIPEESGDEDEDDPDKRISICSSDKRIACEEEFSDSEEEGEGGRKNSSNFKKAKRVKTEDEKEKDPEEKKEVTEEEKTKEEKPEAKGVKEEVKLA
Histone deacetylase 2, sequence (Q92769 whole entry): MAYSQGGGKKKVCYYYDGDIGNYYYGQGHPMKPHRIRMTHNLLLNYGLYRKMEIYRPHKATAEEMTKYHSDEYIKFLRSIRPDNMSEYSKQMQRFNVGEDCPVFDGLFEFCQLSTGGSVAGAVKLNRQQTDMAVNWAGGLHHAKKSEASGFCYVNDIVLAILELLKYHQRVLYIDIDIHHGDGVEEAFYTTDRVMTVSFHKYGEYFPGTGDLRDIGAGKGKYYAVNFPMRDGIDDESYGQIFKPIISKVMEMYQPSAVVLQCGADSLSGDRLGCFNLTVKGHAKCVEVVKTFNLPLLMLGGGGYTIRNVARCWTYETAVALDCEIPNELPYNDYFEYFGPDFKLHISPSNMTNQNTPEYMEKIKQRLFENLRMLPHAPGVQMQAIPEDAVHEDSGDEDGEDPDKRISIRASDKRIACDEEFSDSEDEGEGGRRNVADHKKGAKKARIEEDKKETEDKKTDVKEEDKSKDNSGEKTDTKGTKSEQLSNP

Compound | IC50 [1] [µM] | IC50 [2] [µM] | IC50 [3] [µM] | IC50 ([4]; read-out: IC50) [µM] | IC50 ([4]; read-out: pIC50 (converted)) [µM] | IC50 ([5]; read-out: IC50) [µM] | IC50 ([5]; read-out: pIC50 (converted)) [µM] | IC50 [6] [µM] | IC50 [7] [µM]
CCCCCCCC(=O)SCC/C=C/[C@@H]1CC(=O)NCc2cccc(n2)C2=N[C@@](C)(CS2)C(=O)N[C@@H](C(C)C)C(=O)N1 | 0.34 | 0.472 | 0.332 |  |  |  |  |  | 
CC(C)[C@@H]1NC(=O)[C@]2(C)CSC(=N2)c2cccc(n2)CNC(=O)C[C@@H](/C=C/CCS)OC1=O |  |  | 0.00307 | 0.22 | 0.222 | 0.29 | 0.298 | 0.0485 | 0.341
CCCCCCCC(=O)SCC/C=C/[C@@H]1CC(=O)NCc2cc(ccn2)C2=N[C@@](C)(CS2)C(=O)N[C@@H](C(C)C)C(=O)N1 | 0.817 | 1.24 | 0.846 |  |  |  |  |  | 
CCCCCCCC(=O)SCC/C=C/[C@@H]1CC(=O)NCc2cccc(n2)C2=N[C@@](C)(CS2)C(=O)N[C@@H](C(C)C)C(=O)O1 | 0.204 | 0.35 | 0.332 |  |  |  |  |  | 
CCCCCCCC(=O)SCC/C=C/[C@@H]1CC(=O)NCc2cc(ccn2)C2=N[C@@](C)(CS2)C(=O)N[C@@H](C(C)C)C(=O)O1 | 0.34 | 0.655 | 0.32 |  |  |  |  |  | 
CC(C)[C@@H]1NC(=O)[C@]2(C)CSC(=N2)c2cccc(n2)CNC(=O)C[C@@H](/C=C/CCS)NC1=O | 0.042 | 0.0698 | 0.0425 |  |  |  |  |  | 
CC(C)[C@@H]1NC(=O)[C@]2(C)CSC(=N2)c2ccnc(c2)CNC(=O)C[C@@H](/C=C/CCS)NC1=O | 0.0132 | 0.0208 | 0.0146 |  |  |  |  | 2.85 | 1.49
CC(C)[C@@H]1NC(=O)[C@]2(C)CSC(=N2)c2csc(n2)CNC(=O)C[C@@H](/C=C/CCS)NC1=O |  |  |  | 1.74 | 1.73 | 11.9 | 11.9 |  | 0.255
CC(C)[C@@H]1NC(=O)[C@]2(C)CSC(=N2)c2ccnc(c2)CNC(=O)C[C@@H](/C=C/CCS)OC1=O | 0.0022 | 0.00442 | 0.00231 | 0.09 | 0.0931 | 0.12 | 0.122 | 0.0352 | 0.102
